# Diaph act CS: diaphorase activation or chemical reduction counter-screen. Diaphorase/resazurin coupled assay, resorufin fluorescence, 16 min; hits give high values; 1 = vehicle wells, 0 = NADH-free wells. activation factor at 20 µM. actives 0.005% (n = 190,000). AID 1229;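 active means diaphorase activity raised at least twofold by the compound at 20 µM; inactive means activation factor below 2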
#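 Measured by – red resorufin fluorescence at 544/590 nm excitation/emission · Test system – Clostridium kluyveri diaphorase, purified enzyme · Incubation – reaction time 16 min, room temperature · Buffer or medium – 50 mM HEPES pH 7.4 with 4.542 mM MgCl2, 0.005% Tween 20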
# Diaphorase inh: inhibits diaphorase or chemically oxidizes, flagging diaphorase assay artifacts | diaphorase resazurin-to-resorufin fluorescence, NADH, 16 min; bacterial (C. kluyveri) enzyme, not human | inhibition, % at 20 µM | actives 0.69% (n = 190,000) | AID 1217;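 active means primary screen inhibition at 20 µM above a set limit, cut at about 50% in these data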;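 further: plate controls were DMSO with full reaction for no effect and wells lacking NADH for full effect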
#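 Test system: diaphorase enzyme from Clostridium kluyveri; amount: diaphorase at 0.14 U/mL in enzyme working solution; detection: fluorescence of resorufin formed from resazurin, Ex 544/Em 590 nm; times: reaction incubation of 16 min at room temperature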
# G6PDH CS: inhibits Leuconostoc G6PDH, flagging false hits in G6PDH-based assays. inhibition, % at 5 µM. actives 0.12% (n = 200,000). AID 1020. Purified L. mesenteroides G6PDH, diaphorase/resazurin coupled fluorescence, 45 min; in the data active means inhibition above about 50%
# PMI act: increases human mannose-6-phosphate isomerase activity. purified human PMI, coupled resazurin fluorescence, 20 min; hits give high values; 1 = vehicle control, 0 substrate-free wells. activation factor at 20 µM. actives 0.005% (n = 190,000);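 active means activation factor of 2 or more at 20 µM, relative to plate controls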
# Target sequence (P34949 whole entry, looked up): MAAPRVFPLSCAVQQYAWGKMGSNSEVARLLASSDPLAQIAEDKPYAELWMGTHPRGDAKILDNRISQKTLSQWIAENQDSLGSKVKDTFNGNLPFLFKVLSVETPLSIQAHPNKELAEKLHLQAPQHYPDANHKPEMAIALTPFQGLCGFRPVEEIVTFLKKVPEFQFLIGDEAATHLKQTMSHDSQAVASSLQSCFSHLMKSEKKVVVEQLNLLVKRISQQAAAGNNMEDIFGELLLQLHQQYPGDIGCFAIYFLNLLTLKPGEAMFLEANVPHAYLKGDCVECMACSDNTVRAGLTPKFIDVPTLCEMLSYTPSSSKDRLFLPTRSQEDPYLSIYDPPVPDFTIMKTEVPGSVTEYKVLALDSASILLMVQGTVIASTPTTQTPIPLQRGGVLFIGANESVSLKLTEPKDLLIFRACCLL
# PMI act satM6P: PMI (human) activation, high substrate; activation factor at 20 µM; coupled PMI enzyme assay, resazurin fluorescence, 20 min; hits give high values; 1 = untreated enzyme, 0 = substrate-free blank; P34949; actives 0.34% (n = 190,000);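 active means activation factor of 2 or more at 20 µM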
#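 Test system: human phosphomannose isomerase with PGI, G6PDH, diaphorase coupling enzymes / Doses: 20 µM compound, 1% DMSO / Times: enzyme reaction with compound 20 min at room temperature / Measured by: Diaphorase-driven resazurin-to-resorufin fluorescence, excitation 544, emission 590 nm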
# * marks the source's active call; other numbers are inactive results. This is a sample that favours compounds with a hit; in the whole collection about 1.1% have one here.
SMILES,Diaph act CS,Diaphorase inh,G6PDH CS,PMI act,PMI act satM6P
CCN1C(=O)c2cccc3c(S(=O)(=O)Nc4ccccc4OC)ccc1c23,0.5,51.3*,0.3,0.9,0.9
COC(=O)CC/C(=N/Nc1ccc(Cl)c(Cl)c1)C(=O)OC,0.8,16.6,-1.2,1,1
O=C(Nc1ccc2nc(-c3ccccn3)c(-c3ccccn3)nc2c1)N1CCOCC1,0.4,58.0*,25.3,0.7,0.4
Cc1nn(-c2ccccc2)c(C)c1/C=N/n1c(-c2ccncc2)n[nH]c1=S,0.2,79.5*,0.8,0.9,0.9
CC(C)CCNC(=O)NC(=O)COC(=O)C1CCN(S(=O)(=O)c2ccccc2F)CC1,0.8,18.4,12.7,0.8,1
COc1ccc2c(c1)CCc1sc(NC(=O)c3ccco3)nc1-2,0.5,54.8*,15.8,0.7,0.4
COC(=O)N[C@H](CC(C)=O)c1ccccc1,1,-0.9,9.1,1.1,1
O=C1CCN(C(=O)Nc2cccc(Cl)c2)N1,0.9,6.0,11.4,1.2,1.5
O=C(/C(=N/N=C/c1ccc(O)c(O)c1O)c1ccccc1)c1ccccc1,0.4,61.5*,20.1,0.4,0.7
COc1ccc2oc(=O)c(C(=O)Oc3ccc(NC(C)=O)cc3)cc2c1,0.7,27.7,8.3,1.3,1.6
CC(C)CN(CC(C)C)S(=O)(=O)N1CCC(C(=O)NCc2ccc3c(c2)OCO3)CC1,0.9,8.1,1.7,1,1
O=C(NCc1ccco1)c1sc(=S)n2c1[nH]c(=O)c1ccccc12,0.3,67.0*,6.4,0.9,0.9
CCn1c(C)c(C(C)=O)c(N2CCN(c3ccccn3)CC2)nc1=S,0.4,62.5*,1.6,1,1
O=Cc1ccc(-c2ccccc2C(=O)O)o1,0.9,14.7,9.1,1,1
Oc1c(C=NCc2ccccc2)sc2ccccc12,0.9,6.3,5.8,1,1
Cc1nc(CC(C)C)cc(C(=O)N2CCCC(CNS(=O)(=O)c3cccs3)C2)n1 (stereo not given),1.1,-14.9,4.6,1.1,1.1
O=C(CC1Nc2cccc3cccc(c23)NC1=O)Nc1ccc(F)cc1 (stereo not given),0.6,36.9,12.9,0.9,0.5
CCCCc1ccc(NC(=S)N2CCC(O)CC2)cc1,0.9,9.2,3.7,1,1
O=C(NCCc1ccccc1)c1cnn2c(C(F)F)cc(C3CC3)nc12,0.4,64.3*,3.6,0.8,0.9
CCNc1ccc(Br)cc(C(=O)/C=C/c2ccc(Cl)cc2Cl)c1=O,0.5,54.2*,21.3,1.1,1.3
CCSc1nn2c(=O)c3ccccc3nc2s1,0.9,11.8,2.7,0.9,0.9
CCOc1cccc2sc(Cl)nc12,0.9,7.4,6.8,1,1
Cc1ccc(-c2nc(NC(=O)CSc3cc(C)c4ccccc4n3)ns2)cc1,0.3,66.5*,4.3,1,1.1
N=c1c(S(=O)(=O)c2ccccc2)cc2c(=O)n3ccccc3nc2n1Cc1ccco1,0.5,51.0*,0.2,1.4,1.2
O=C(OCC(=O)N1CCCC1)c1cccs1,0.8,18.2,9.8,1,0.9
SMILES,Diaph act CS,Diaphorase inh,G6PDH CS,PMI act,PMI act satM6P
COc1cc(/C=C2\SC(=S)N(Nc3ccccc3)C2=O)ccc1O,0.8,16.1,-15.9,0.8,0.8
Clc1ccc(-c2ccc(/C=N/Nc3cc(N4CCOCC4)nc(N4CCOCC4)n3)o2)cc1,0.7,29.3,8.8,0.5,0.5
CC(=O)n1cc([C@H]2C=C(C(=O)N3CCN(Cc4ccccc4)CC3)O[C@@H](OCc3ccc(CO)cc3)C2)c2ccccc21,0.5,51.6*,19.6,1,0.8
CN1CCN(C2=C(Cl)C(=O)C(c3cnc(N4CCCCC4)s3)=C(Cl)C2=O)CC1,0.4,64.1*,51.3*,0.9,1
CCOC(=O)c1cc2c(=O)n3ccccc3nc2n(Cc2ccco2)c1=NC(=O)c1ccccc1OC,0.2,79.7*,-1.3,1.2,1
COc1ccc(CN2C(=O)CC(C(=O)NCCc3ccc(S(N)(=O)=O)cc3)SC2=Nc2ccccc2)cc1 (stereo not given),1,3.1,-2.5,0.9,0.9
COc1cc([N+](=O)[O-])cc(/C=N/NC(=O)C(C)Nc2cccc3ccccc23)c1O (stereo not given),0.3,70.5*,-16.5,1,0.7
CCCCNC(=O)CSc1nc2ccc(C)cc2[nH]1,0.9,7.2,3.4,1,1
CCOc1ccc2[nH]c(=O)c(C(c3nnnn3CC3CCCO3)N3CCc4ccccc4C3)cc2c1 (stereo not given),0.4,58.6*,14.0,1.2,0.9
Cc1cc(-c2n[nH]c(=S)n2/N=C/C=C/c2ccccc2)n[nH]1,0.5,50.0*,6.1,0.8,1
Nc1ccc(N(CCO)CCO)cc1,0.5,52.8*,35.0,1,1
Cc1nc2ccc(NC(=S)NCc3ccccc3)cc2nc1C,0.8,21.3,9.1,1.3,0.6
Cc1cccc(/C=N/Nc2cc(N3CCOCC3)nc(N3CCOCC3)n2)c1,0.3,72.1*,30.2,0.2,0.3
O=C(NC1CCCC1)c1sc(=S)n2c1[nH]c(=O)c1ccccc12,0.4,61.4*,9.6,1,0.9
COc1ccc2c(c1)-c1nc(NC(=O)c3ccco3)sc1CC2,0.8,19.2,1.2,0.8,0.7
Clc1cccc(Cl)c1/C=N\Nc1nccs1,1,0.6,6.9,1,1
Cc1cc(=O)[nH]c(N=N/C(=N/Nc2ccc(O)cc2)c2ccccc2)n1,1,-0.9,18.1,1.9,2.3*
COc1c(C)cccc1C(=O)NC(=S)Nc1cccc2nsnc12,0.3,66.2*,10.1,1.1,1
COc1ccccc1/C=C/C=N/n1c(-c2ccc(C)cc2)n[nH]c1=S,0.7,27.8,-3.9,1,1
Cc1cccc2cc(C(c3nnnn3CC3CCCO3)N3CCCc4ccccc43)c(=O)[nH]c12 (stereo not given),0.4,60.3*,5.0,0.8,0.5
O=C(Nc1cccc(F)c1)NC1(C(=O)N2CCOCC2)CCCCC1,1,4.8,16.3,1,0.9
COc1ccc(/C(C)=N/Nc2cccc(C(=O)O)c2)cc1OC,0.9,12.2,11.7,1.6,2.5*
COc1ccc2c(c1O)-c1ccccc1CCN(C)C2,1,0.5,14.4,1,0.9

# From PubChem BioAssay
